The source made the active and inactive calls. The calls are words filed in the database; no cut-off is given here.
Columns and labels:
[1] = system: Candida albicans; experiment: Up-regulation of MDR1 mRNA expression in Candida albicans 0304103 at 32 ug/ml incubated for 24 hrs by RT-PCR analysis; type: functional; conditions: dose 32.0 µg/ml
How it was run: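 Cells from a 1 × 10⁶ cells/mL starting suspension were split into DMSO control, FLC 32 μg/mL, test compound 32 μg/mL and combination (32 + 32 μg/mL) groups, then incubated 24 h at 35 °C in YEPD. Total RNA was extracted and reverse-transcribed. Real-time PCR ran 40 cycles (95 °C 5 s, 60 °C 34 s). Fold change was calculated by 2^−ΔΔCt against ACT1.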

[2] = system: Candida albicans; experiment: Antifungal activity against Candida albicans 0304103 infected in ICR mouse model of candidiasis assessed as reduction in morphological changes of budded-to-hyphal transition at 10 mg/kg, ip dosed 24 hrs post infection and co-treated with 1 mg/kg, ip fluconazole and measured after 5 days by H and E staining based microscopical analysis; type: functional, organism-based; conditions: time 5.0 day
How it was run: (§1)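 Two ICR mice per group, infected and treated as in the kidney burden model (IV 5 × 10⁵ C. albicans 0304103; IP compound 10 mg/kg, fluconazole 1 mg/kg, or combination, 5 days). Kidneys fixed in 4% paraformaldehyde, paraffin-embedded, 4 μm sections, H&E stained, examined at 40× and 200×.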

[3] = system: Pichia kudriavzevii; experiment: Synergistic antifungal activity against Candida krusei 10153 assessed as fluconazole MIC incubated for 48 hrs in presence of fluconazole by microdilution assay (reference value: fluconazole alone MIC = […] ug/ml); type: functional
[4] = system: Candida albicans; experiment: Antifungal activity against Candida albicans 0304103 infected in ICR mouse model of candidiasis assessed as reduction in morphological changes of budded-to-hyphal transition at 10 mg/kg, ip dosed 24 hrs post infection and measured after 5 days by H and E staining based microscopical analysis; type: functional, organism-based; conditions: time 5.0 day; how it was run: as §1
[5] = target: T1, Protein deacetylase HDAC6 (Homo sapiens, UniProt Q9UBN7); experiment: Inhibition of human HDAC6 pre-incubated for 5 mins before substrate addition and measured after 30 mins by fluorescence based assay
T1 sequence (Q9UBN7 whole entry): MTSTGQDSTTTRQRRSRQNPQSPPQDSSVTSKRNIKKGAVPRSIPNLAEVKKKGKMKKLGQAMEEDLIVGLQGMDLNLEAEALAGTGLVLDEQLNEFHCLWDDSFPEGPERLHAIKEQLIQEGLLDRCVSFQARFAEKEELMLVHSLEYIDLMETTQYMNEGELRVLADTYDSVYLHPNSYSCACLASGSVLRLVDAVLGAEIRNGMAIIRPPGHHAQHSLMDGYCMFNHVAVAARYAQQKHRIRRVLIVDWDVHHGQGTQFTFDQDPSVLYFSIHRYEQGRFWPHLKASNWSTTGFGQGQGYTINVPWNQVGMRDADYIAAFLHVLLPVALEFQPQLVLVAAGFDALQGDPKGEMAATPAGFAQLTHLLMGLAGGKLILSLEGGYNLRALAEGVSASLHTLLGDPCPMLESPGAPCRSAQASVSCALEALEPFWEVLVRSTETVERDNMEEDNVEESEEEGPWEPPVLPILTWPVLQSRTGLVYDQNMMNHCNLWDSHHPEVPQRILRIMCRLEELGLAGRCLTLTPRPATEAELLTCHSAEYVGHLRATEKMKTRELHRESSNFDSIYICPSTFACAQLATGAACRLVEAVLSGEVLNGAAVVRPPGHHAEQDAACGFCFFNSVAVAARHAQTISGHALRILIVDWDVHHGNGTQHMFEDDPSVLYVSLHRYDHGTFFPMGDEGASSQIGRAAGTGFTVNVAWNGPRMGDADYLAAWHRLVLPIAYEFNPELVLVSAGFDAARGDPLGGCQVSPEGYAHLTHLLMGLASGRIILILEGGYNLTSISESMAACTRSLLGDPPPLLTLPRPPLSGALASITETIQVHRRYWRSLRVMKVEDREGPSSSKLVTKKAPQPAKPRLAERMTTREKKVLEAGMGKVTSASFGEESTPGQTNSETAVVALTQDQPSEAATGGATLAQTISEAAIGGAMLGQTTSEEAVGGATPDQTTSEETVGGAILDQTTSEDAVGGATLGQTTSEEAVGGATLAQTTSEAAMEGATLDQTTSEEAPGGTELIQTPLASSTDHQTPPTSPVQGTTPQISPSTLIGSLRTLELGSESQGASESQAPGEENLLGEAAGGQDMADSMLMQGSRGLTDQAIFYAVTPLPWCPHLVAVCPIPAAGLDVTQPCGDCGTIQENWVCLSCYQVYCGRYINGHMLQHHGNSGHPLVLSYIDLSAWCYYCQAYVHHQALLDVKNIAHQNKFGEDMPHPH

[6] = system: Candida albicans; experiment: Synergistic antifungal activity against Candida albicans 10061 assessed as potentiation of fluconazole antifungal activity by measuring FICI incubated for 48 hrs in presence of fluconazole by checkerboard microdilution assay; type: functional
How it was run: (§2)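 Checkerboard broth microdilution per CLSI M27-A3 (modified), clinical Candida isolates. 48 h at 35 °C; OD630 read with background subtracted. MIC80 = 80% growth inhibition; FICI ≤0.5 synergy, >4 antagonism.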

[7] = system: Candida albicans; experiment: Induction of morphological changes in Candida albicans assessed as reduction in morphological conversion from yeast to hypha forms at 32 ug/ml incubated for 3 hrs by inverse fluorescence microscopy; type: functional, organism-based; conditions: dose 32.0 µg/ml
How it was run: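 Exponential-phase C. albicans were suspended in Spider medium ([…], 2% NaHCO₃, […]) at 2 × 10⁶ cells/mL. Drugs were added alone or combined, with DMSO as control. After 3 h at 37 °C, cells were imaged by inverted fluorescence microscopy. Three independent experiments were run.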

[8] = system: Candida albicans; experiment: Synergistic antifungal activity against Candida albicans 10061 assessed as fluconazole MIC incubated for 48 hrs in presence of fluconazole by microdilution assay (reference value: fluconazole alone MIC = >[…] ug/ml); type: functional
[9] = system: Candida albicans; experiment: Synergistic antifungal activity against Candida albicans 9172 assessed as potentiation of fluconazole antifungal activity by measuring FICI incubated for 48 hrs in presence of fluconazole by checkerboard microdilution assay; type: functional; how it was run: as §2
[10] = system: Pichia kudriavzevii; experiment: Synergistic antifungal activity against Candida krusei 10153 incubated for 48 hrs in presence of fluconazole by microdilution assay; type: functional
How it was run: as §2, with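 “isolates. Exponential cells in RPMI 1640 (MOPS-buffered) at 10³ cells/mL; fluconazole 0.25–64 μg/mL crossed with test compound 2–64 μg/mL (final).” for “isolates.”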

[11] = system: Candida albicans; experiment: Synergistic antifungal activity against azole-resistant Candida albicans assessed as potentiation of ITC antifungal activity by measuring ITC incubated for 48 hrs in presence of fluconazole by checkerboard microdilution assay; type: functional

Compound: O=C(Cc1ccc(OCCCn2c3c(c4cccc(Cl)c42)CCNC3)cc1)NO
- Activity [1]: Active
- Activity [2]: Active
- MIC80 [3]: 8 µg/mL
- Activity [4]: inactive
- IC50 [5]: 459 nM
- fractional inhibitory concentration index (FICI) [6]: 0.062
- Activity [7]: inactive
- MIC80 [8]: 2 µg/mL
- fractional inhibitory concentration index (FICI) [9]: 0.039
- MIC80 [10]: 8 µg/mL
- fractional inhibitory concentration index (FICI) [11]: 0.035

— ChEMBL document CHEMBL4706641, “Novel Carboline Fungal Histone Deacetylase (HDAC) Inhibitors for Combinational Treatment of Azole-Resistant Candidiasis” (J Med Chem, 2021)
